Holding throughout (assay type): functional, cell-based
In test [1] the test system is MCF7. The test can be described thus: Cytotoxicity against human MCF7 cells assessed as cell survival after 96 hrs by sulforhodamine B assay. To be noted: MCF7, 96 h. The gist of the method:
(§1)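 Cells in exponential growth were seeded at densities that avoided confluence and, after 24 h, exposed to serial compound dilutions (0-30 μM, DMSO ≤0.5% final) for 96 h. Cells were then fixed with 10% TCA at 4 °C, washed with water, and stained with 0.4% SRB for about 20 min. Excess dye was removed with 1% acetic acid, bound dye was taken up in 10 mM Tris base, and absorbance was read at 570 nm.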
(The SRB assay estimates cell density from bound dye.)

Test [2] has as its system HT-29. The test can be described thus: Cytotoxicity against human HT-29 cells assessed as cell survival after 96 hrs by sulforhodamine B assay. The note with it: HT-29, 96 h. The gist of the method:
as §1

For test [3], the system named is 8505C. The test can be described thus: Cytotoxicity against human 8505C cells assessed as cell survival after 96 hrs by sulforhodamine B assay. In outline: as §1
In test [4] the test system is A549. The test can be described thus: Cytotoxicity against human A549 cells assessed as cell survival after 96 hrs by sulforhodamine B assay. To be noted: A549, 96 h. In outline: as §1
The subject of test [5] is A2780. The test can be described thus: Cytotoxicity against human A2780 cells assessed as cell survival after 96 hrs by sulforhodamine B assay. The note with it: A2780, 96 h. In outline: as §1
Test [6] is described as follows: Cytotoxicity against human 518A2 cells assessed as cell survival after 96 hrs by sulforhodamine B assay. To be noted: 518A2, 96 h. The gist of the method: as §1

SMILES strings stand for the structures.

For the compound `Cc1cccc(COC(=O)[C@]23CCC(C)(C)C[C@H]2C2=CC[C@@H]4[C@@]5(C)CC[C@H](O)[C@@](C)(CO)[C@@H]5CC[C@@]4(C)[C@]2(C)CC3)c1`, the EC50 (usually the concentration giving half of the maximal effect) stood at 13.5 µM in test [1]; 14.4 µM in test [2]; 9.7 µM in test [3]; 13.5 µM in test [4]; 13.7 µM in test [5]; 10.9 µM in test [6].

On to `CC1(C)CC[C@]2(C(=O)OCc3ccc(Cl)cc3)CC[C@]3(C)C(=CC[C@@H]4[C@@]5(C)CC[C@H](O)[C@@](C)(CO)[C@@H]5CC[C@]43C)[C@@H]2C1`, for which the EC50 in test [1] is 12.7 µM; in test [2], 13.5 µM; in test [3], 8.1 µM; in test [4], 9.8 µM; in test [5], 13 µM; in test [6], 11.4 µM.

Take `C#CCNC(=O)[C@]12CCC(C)(C)C[C@H]1C1=CC[C@@H]3[C@@]4(C)CC[C@H](O)[C@@](C)(CO)[C@@H]4CC[C@@]3(C)[C@]1(C)CC2`: the EC50 in test [1] is 17 µM; in test [2], 17.3 µM; in test [3], 22.1 µM; in test [4], 16.8 µM; in test [5] it was 14.8 µM; in test [6], 21.6 µM.

In the case of `CC1(C)CC[C@]2(C(=O)OCc3ccccc3Cl)CC[C@]3(C)C(=CC[C@@H]4[C@@]5(C)CC[C@H](O)[C@@](C)(CO)[C@@H]5CC[C@]43C)[C@@H]2C1`, the EC50 is 12.7 µM in test [1]; 13.5 µM in test [2]; 9.5 µM in test [3]; 13.6 µM in test [4]; 13.6 µM in test [5]; 11.7 µM in test [6].

As for `CC1(C)CC[C@]2(C(=O)OCc3ccc(F)cc3)CC[C@]3(C)C(=CC[C@@H]4[C@@]5(C)CC[C@H](O)[C@@](C)(CO)[C@@H]5CC[C@]43C)[C@@H]2C1`, the concentration giving a half-maximal response (EC50) in test [1] was found to be 9.2 µM; in test [2], 11.3 µM; in test [3], 6.7 µM; in test [4], 8.5 µM; in test [5], 11.4 µM; in test [6], 10.2 µM.

Take `CC1(C)CC[C@]2(C(=O)OCc3c(F)c(F)c(F)c(F)c3F)CC[C@]3(C)C(=CC[C@@H]4[C@@]5(C)CC[C@H](O)[C@@](C)(CO)[C@@H]5CC[C@]43C)[C@@H]2C1`: the concentration giving a half-maximal response (EC50) came out at 16.5 µM in test [1]; 16.1 µM in test [2]; 14.1 µM in test [3]; 14.8 µM in test [4]; 13.1 µM in test [5]; 12.9 µM in test [6].

In the case of `CC1(C)CC[C@]2(C(=O)NCCN3CCOCC3)CC[C@]3(C)C(=CC[C@@H]4[C@@]5(C)CC[C@H](O)[C@@](C)(CO)[C@@H]5CC[C@]43C)[C@@H]2C1`, the EC50 in test [1], in test [2], in test [3], in test [4], in test [5] and in test [6] was above 30 µM in each case.

`CC1(C)CC[C@]2(C(=O)OCc3ccc(F)cc3F)CC[C@]3(C)C(=CC[C@@H]4[C@@]5(C)CC[C@H](O)[C@@](C)(CO)[C@@H]5CC[C@]43C)[C@@H]2C1`: the EC50 in test [1] was found to be 11.5 µM; in test [2], 13 µM; in test [3] it was 8 µM; in test [4], 11.4 µM; in test [5], 12.9 µM; in test [6], 9.5 µM.

Consider `CC1(C)CC[C@]2(C(=O)O)CC[C@]3(C)C(=CC[C@@H]4[C@@]5(C)CC[C@H](O)[C@@](C)(CO)[C@@H]5CC[C@]43C)[C@@H]2C1` [HEDERAGENIN], for which the half-maximal effective concentration (EC50) in test [1] turned out to be 25.7 µM; in test [2], 50 µM; in test [3] it was 38 µM; in test [4], 29 µM; in test [5] it was 19.9 µM; in test [6], 34.9 µM.

For the compound `CC1(C)CC[C@]2(C(=O)OCCCN3C(=O)c4ccccc4C3=O)CC[C@]3(C)C(=CC[C@@H]4[C@@]5(C)CC[C@H](O)[C@@](C)(CO)[C@@H]5CC[C@]43C)[C@@H]2C1`, the EC50 is 9 µM in test [1]; 13.4 µM in test [2]; 10.3 µM in test [3]; 11.4 µM in test [4]; 12.1 µM in test [5]; 8.7 µM in test [6].

Consider `CC1(C)CC[C@]2(C(=O)OCCC3OCCCO3)CC[C@]3(C)C(=CC[C@@H]4[C@@]5(C)CC[C@H](O)[C@@](C)(CO)[C@@H]5CC[C@]43C)[C@@H]2C1`, for which the EC50 in test [1] was found to be 12.7 µM; in test [2], 13.4 µM; in test [3], 13.1 µM; in test [4], 13.1 µM; in test [5], 15 µM; in test [6], 11.1 µM.

Regarding `CC1(C)CC[C@]2(C(=O)OCc3c(Cl)cccc3Cl)CC[C@]3(C)C(=CC[C@@H]4[C@@]5(C)CC[C@H](O)[C@@](C)(CO)[C@@H]5CC[C@]43C)[C@@H]2C1`, the concentration giving a half-maximal response (EC50) is 12.7 µM in test [1]; 13.3 µM in test [2]; 9.4 µM in test [3]; 12.9 µM in test [4]; 14.4 µM in test [5]; 9.2 µM in test [6].

Regarding `Cc1ccccc1COC(=O)[C@]12CCC(C)(C)C[C@H]1C1=CC[C@@H]3[C@@]4(C)CC[C@H](O)[C@@](C)(CO)[C@@H]4CC[C@@]3(C)[C@]1(C)CC2`, the EC50 turned out to be 11.3 µM in test [1]; 13.2 µM in test [2]; 8.4 µM in test [3]; 12.6 µM in test [4]; 12.9 µM in test [5]; 9 µM in test [6].

For the compound `CC1(C)CC[C@]2(C(=O)OCc3ccccc3)CC[C@]3(C)C(=CC[C@@H]4[C@@]5(C)CC[C@H](O)[C@@](C)(CO)[C@@H]5CC[C@]43C)[C@@H]2C1`, the EC50 in test [1] is 7.9 µM; in test [2] it was 9.5 µM; in test [3], 7.6 µM; in test [4], 7 µM; in test [5], 9.7 µM; in test [6], 7.8 µM.

As to `CC1(C)CC[C@]2(C(=O)OCc3ccc([N+](=O)[O-])cc3)CC[C@]3(C)C(=CC[C@@H]4[C@@]5(C)CC[C@H](O)[C@@](C)(CO)[C@@H]5CC[C@]43C)[C@@H]2C1`, the EC50 in test [1] came to 7.8 µM; in test [2] it was 7.8 µM; in test [3] it was 6.1 µM; in test [4] it was 6.5 µM; in test [5], 7.8 µM; in test [6], 8.4 µM.

For `CC1(C)CC[C@]2(C(=O)OCc3cccc(Br)c3)CC[C@]3(C)C(=CC[C@@H]4[C@@]5(C)CC[C@H](O)[C@@](C)(CO)[C@@H]5CC[C@]43C)[C@@H]2C1`, the concentration giving a half-maximal response (EC50) in test [1] is 14.2 µM; in test [2], 15.3 µM; in test [3], 13.7 µM; in test [4], 14.2 µM; in test [5], 14.6 µM; in test [6], 13.8 µM.

In the case of `CC1(C)CC[C@]2(C(=O)OCc3cccc(Cl)c3)CC[C@]3(C)C(=CC[C@@H]4[C@@]5(C)CC[C@H](O)[C@@](C)(CO)[C@@H]5CC[C@]43C)[C@@H]2C1`, the EC50 in test [1] was found to be 13 µM; in test [2], 14.8 µM; in test [3] it was 11.9 µM; in test [4], 13 µM; in test [5], 13.8 µM; in test [6], 11.7 µM.

For `CC1(C)CC[C@]2(C(=O)On3nnc4ccccc43)CC[C@]3(C)C(=CC[C@@H]4[C@@]5(C)CC[C@H](O)[C@@](C)(CO)[C@@H]5CC[C@]43C)[C@@H]2C1`, the 50% effective concentration (EC50) in test [1] was 7.7 µM; in test [2], 11.2 µM; in test [3], 9.5 µM; in test [4], 9.5 µM; in test [5], 8.8 µM; in test [6] it was 8.6 µM.

Consider `CC1(C)CC[C@]2(C(=O)OCc3ccccc3[N+](=O)[O-])CC[C@]3(C)C(=CC[C@@H]4[C@@]5(C)CC[C@H](O)[C@@](C)(CO)[C@@H]5CC[C@]43C)[C@@H]2C1`, for which the EC50 was found to be 10.2 µM in test [1]; 12.8 µM in test [2]; 8.8 µM in test [3]; 10.9 µM in test [4]; 12.9 µM in test [5]; 10.3 µM in test [6].

As for `CC1(C)CC[C@]2(C(=O)OCc3ccccc3Br)CC[C@]3(C)C(=CC[C@@H]4[C@@]5(C)CC[C@H](O)[C@@](C)(CO)[C@@H]5CC[C@]43C)[C@@H]2C1`, the EC50 turned out to be 12.7 µM in test [1]; 14.3 µM in test [2]; 7.8 µM in test [3]; 13.2 µM in test [4]; 14.3 µM in test [5]; 10.9 µM in test [6].

As to `Cc1ccc(COC(=O)[C@]23CCC(C)(C)C[C@H]2C2=CC[C@@H]4[C@@]5(C)CC[C@H](O)[C@@](C)(CO)[C@@H]5CC[C@@]4(C)[C@]2(C)CC3)cc1`, the EC50 in test [1] stood at 13.7 µM; in test [2], 14.8 µM; in test [3], 8.8 µM; in test [4], 13.7 µM; in test [5], 14.7 µM; in test [6] it was 11.8 µM.

Consider `CC1(C)CC[C@]2(C(=O)OCc3c(F)cccc3F)CC[C@]3(C)C(=CC[C@@H]4[C@@]5(C)CC[C@H](O)[C@@](C)(CO)[C@@H]5CC[C@]43C)[C@@H]2C1`, for which the EC50 in test [1] amounted to 10.2 µM; in test [2], 12 µM; in test [3] it was 8.7 µM; in test [4] it was 11.7 µM; in test [5], 11.6 µM; in test [6] it was 7.5 µM.

As for `CC1(C)CC[C@]2(C(=O)OCc3ccccc3F)CC[C@]3(C)C(=CC[C@@H]4[C@@]5(C)CC[C@H](O)[C@@](C)(CO)[C@@H]5CC[C@]43C)[C@@H]2C1`, the EC50 in test [1] is 12.5 µM; in test [2], 13.2 µM; in test [3], 11.2 µM; in test [4], 13.2 µM; in test [5] it was 13.4 µM; in test [6], 10 µM.
